Activity calls are given as the source filed them. The rule behind the calls is not given here.
Experiments:
[1] = target: 5-hydroxytryptamine receptor 2A (Rattus norvegicus, UniProt P14842); test: Displacement of [3H]ketanserin from 5HT2A receptor in Sprague-Dawley rat brain cortex incubated for 15 mins
How it was run: (§1)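 Rat frontal cortex homogenized in 50 mM Tris-HCl, 0.5 mM EDTA, 10 mM MgCl2, pH 7.4, washed, resuspended with 0.1% ascorbate and pargyline. Triplicates: 5-HT2A used 0.4 nM [3H]ketanserin, cinanserin for nonspecific binding; 5-HT2C used 1 nM [3H]mesulergine, mianserin nonspecific, 100 nM spiperone added. 15 min at 37 C, glass-fiber filtration.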

[2] = target: T1, 5-hydroxytryptamine receptor 2C (Rattus norvegicus, UniProt P08909); test: Displacement of [3H]mesulergine from 5HT2C receptor in Sprague-Dawley rat brain cortex incubated for 15 mins; how it was run: as §1
T1 sequence (P08909 whole entry): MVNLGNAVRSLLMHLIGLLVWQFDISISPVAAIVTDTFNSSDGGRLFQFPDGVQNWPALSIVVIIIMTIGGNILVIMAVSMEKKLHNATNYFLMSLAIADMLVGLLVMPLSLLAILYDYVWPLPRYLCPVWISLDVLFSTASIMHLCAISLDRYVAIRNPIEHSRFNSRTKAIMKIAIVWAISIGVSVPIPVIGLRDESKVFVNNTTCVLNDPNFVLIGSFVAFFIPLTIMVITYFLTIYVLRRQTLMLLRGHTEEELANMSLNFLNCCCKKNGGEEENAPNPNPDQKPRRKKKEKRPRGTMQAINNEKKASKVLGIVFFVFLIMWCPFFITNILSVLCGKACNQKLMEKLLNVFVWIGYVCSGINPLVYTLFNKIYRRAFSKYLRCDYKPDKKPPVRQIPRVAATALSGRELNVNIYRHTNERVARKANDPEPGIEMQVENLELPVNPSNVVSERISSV

[3] = system: Mus musculus; test: Inhibition of amphetamine-induced hyperlocomotion in Albino Swiss mouse at 0.1 ED50, ip administered 60 mins prior to test measured for 30 mins by photoresistor actometer analysis; format: functional
How it was run: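 Single male Albino Swiss mice; compound i.p. 60 min and amphetamine 5 mg/kg s.c. 30 min before test. Photoresistor actometers (circular cage, two light beams) counted beam crossings over 30 min; mean ± SEM, Dunnett's test vs control.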

[4] = system: Mus musculus; test: Neurotoxicity in Albino Swiss mouse assessed as induction of myorelaxation at 0.0125 to 0.1 ED50, ip after 60 mins by chimney test; format: toxicity, organism-based; conditions: in vivo, 1 h
[5] = system: Mus musculus; test: Neurotoxicity in Albino Swiss mouse assessed as induction of myorelaxation at 0.0125 to 0.1 ED50, ip after 60 mins by rotarod test; format: toxicity, organism-based; conditions: in vivo, 1 h
[6] = system: Mus musculus; test: Neurotoxicity in Albino Swiss mouse assessed as impairment in motor coordination at 0.0125 to 0.1 ED50, ip after 60 mins by chimney test; format: toxicity, organism-based; conditions: in vivo, 1 h
[7] = system: Mus musculus; test: Neurotoxicity in Albino Swiss mouse assessed as impairment in motor coordination at 0.0125 to 0.1 ED50, ip after 60 mins by rotarod test; format: toxicity, organism-based; conditions: in vivo, 1 h
[8] = system: Mus musculus; test: Toxicity in ip dosed Albino Swiss mouse assessed as loss of righting reflex administered 60 mins before test measured up to 48 hrs; format: organism-based; conditions: in vivo
How it was run: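 Acute toxicity in male Albino Swiss mice by Litchfield-Wilcoxon method: ED50 for loss of righting reflex after i.p. dosing, observed at 15, 30, 60, 180 min and 24, 48 h.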

[9] = system: Mus musculus; test: Toxicity in Albino Swiss mouse assessed as inhibition of spontaneous locomotor activity at 0.1 ED50, ip administered 60 mins before test measured for 30 mins by photoresistor actometer analysis; format: organism-based; conditions: in vivo, 0.5 h
How it was run: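 Spontaneous locomotion of single male Albino Swiss mice recorded in two-beam photoresistor actometers as beam crossings for 30 min, beginning 60 min after i.p. compound (suspension in 0.5% methylcellulose).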

[10] = system: Mus musculus; test: Inhibition of 5-HTP-induced head twitch response in Albino Swiss mouse at 0.1 ED50, ip administered 60 mins before 5-HTP injection relative to untreated control; format: functional
How it was run: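 Male Albino Swiss mice given compound i.p. (0.1 ED50, 0.5% methylcellulose) 60 min before the test; L-5-HTP 230 mg/kg i.p. injected immediately before. Head twitches counted; mean ± SEM, Dunnett's test vs control.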

[11] = system: Mus musculus; test: Anticonvulsant activity in Albino Swiss mouse assessed as protection against pentetrazol-induced clonic seizure at 0.1 ED50, ip administered 60 mins prior to test relative to untreated control; format: functional
How it was run: (§2)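 Male Albino Swiss mice (18-30 g); compound given i.p. as suspension in 0.5% methylcellulose 60 min before test; pentylenetetrazole 110 mg/kg s.c. Scored as number of mice with clonic seizures, tonic convulsions and deaths per animals tested; Fisher's exact test vs solvent control.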

[12] = system: Mus musculus; test: Increase in body temperature in Albino Swiss mouse at 0.1 ED50, ip administered 60 mins before test measured 30 to 90 mins post dose; format: functional, organism-based
How it was run: (§3)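 Normothermic male Albino Swiss mice; rectal temperature by thermistor thermometer. Baseline taken as mean of readings at 60 and 30 min before dosing; i.p. dose (0.1 ED50, 0.5% methylcellulose vehicle) then readings at 30, 60, 90, 120 min (to 180 min for some). Change = final minus initial; Bonferroni post hoc test.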

[13] = system: Mus musculus; test: Antinociceptive activity in Albino Swiss mouse assessed as inhibition of acetic acid-induced writhing response at 0.1 ED50, ip administered 60 mins prior to test measured for 10 mins; format: functional, organism-based
How it was run: (§4)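 Male Albino Swiss mice, i.p. dosing in 0.5% methylcellulose 60 min beforehand; 0.6% acetic acid injected i.p., writhing episodes counted for 10 min beginning 5 min after acid. Mean ± SEM; one-way ANOVA with Dunnett's test vs control.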

[14] = system: Mus musculus; test: Antinociceptive activity in Albino Swiss mouse assessed as inhibition of acetic acid-induced writhing response at 0.1 ED50, ip administered 60 mins prior to test measured for 10 mins in presence of opioid receptor antagonist naloxone; format: functional, organism-based
[15] = system: Mus musculus; test: Inhibition of (+/-)DOI-induced head twitch response in Albino Swiss mouse at 28.6 mg/kg, ip administered 60 mins before (+/-)DOI injection measured for 20 mins relative to untreated control; format: functional
How it was run: (§5)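 Male Albino Swiss mice; compounds suspended in 0.5% methylcellulose, injected i.p. 60 min before (±)DOI 2.5 mg/kg i.p.; head twitches counted over 20 min. Mean ± SEM, percent reduction versus DOI-treated group; one-way ANOVA with Bonferroni post hoc test.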

[16] = system: Mus musculus; test: Inhibition of (+/-)DOI-induced head twitch response in ip dosed Albino Swiss mouse administered 60 mins before (+/-)DOI injection measured for 20 mins; format: functional, organism-based; how it was run: as §5
[17] = system: Mus musculus; test: Increase in body temperature in Albino Swiss mouse at 0.1 ED50, ip administered 60 mins before test measured 30 to 180 mins post dose; format: functional, organism-based; how it was run: as §3
[18] = system: Mus musculus; test: Antinociceptive activity in Albino Swiss mouse assessed as inhibition of acetic acid-induced writhing response at 0.025 to 0.05 ED50, ip administered 60 mins prior to test measured for 10 mins; format: functional, organism-based; how it was run: as §4
[19] = system: Mus musculus; test: Antinociceptive activity in Albino Swiss mouse assessed as inhibition of acetic acid-induced writhing response at 0.05 ED50, ip administered 60 mins prior to test measured for 10 mins in presence of opioid receptor antagonist naloxone; format: functional, organism-based
[20] = system: Mus musculus; test: Decrease in body temperature in Albino Swiss mouse at 0.1 ED50, ip administered 60 mins before test measured 30 to 120 mins post dose; format: functional, organism-based; how it was run: as §3
[21] = system: Mus musculus; test: Inhibition of (+/-)DOI-induced head twitch response in Albino Swiss mouse at 36.55 mg/kg, ip administered 60 mins before (+/-)DOI injection measured for 20 mins relative to untreated control; format: functional; how it was run: as §5
[22] = system: Mus musculus; test: Anticonvulsant activity in Albino Swiss mouse assessed as protection against pentetrazol-induced tonic seizure at 0.1 ED50, ip administered 60 mins prior to test relative to untreated control; format: functional; how it was run: as §2
[23] = system: Mus musculus; test: Protection against pentetrazol-induced mortality in Albino Swiss mouse at 0.1 ED50, ip administered 60 mins prior to test relative to untreated control; format: functional
How it was run: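 Male Albino Swiss mice (18–30 g). Compound given i.p. as suspension in 0.5% methylcellulose (10 mL/kg), 60 min before test; controls got vehicle. Dose expressed as fraction of ED50 (loss of righting reflex within 48 h). Convulsions induced by pentylenetetrazole 110 mg/kg s.c.; dead animals counted per group (n=10; control n=16). Significance vs control by Fisher's exact test.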

[24] = system: Mus musculus; test: Effect on body temperature in Albino Swiss mouse at 0.1 ED50, ip administered 60 mins before test measured 30 to 180 mins post dose; format: functional, organism-based; how it was run: as §3
[25] = system: Mus musculus; test: Inhibition of (+/-)DOI-induced head twitch response in Albino Swiss mouse at 73.1 mg/kg, ip administered 60 mins before (+/-)DOI injection measured for 20 mins relative to untreated control; format: functional; how it was run: as §5

5-hydroxytryptamine receptor 2A, sequence (P14842 whole entry): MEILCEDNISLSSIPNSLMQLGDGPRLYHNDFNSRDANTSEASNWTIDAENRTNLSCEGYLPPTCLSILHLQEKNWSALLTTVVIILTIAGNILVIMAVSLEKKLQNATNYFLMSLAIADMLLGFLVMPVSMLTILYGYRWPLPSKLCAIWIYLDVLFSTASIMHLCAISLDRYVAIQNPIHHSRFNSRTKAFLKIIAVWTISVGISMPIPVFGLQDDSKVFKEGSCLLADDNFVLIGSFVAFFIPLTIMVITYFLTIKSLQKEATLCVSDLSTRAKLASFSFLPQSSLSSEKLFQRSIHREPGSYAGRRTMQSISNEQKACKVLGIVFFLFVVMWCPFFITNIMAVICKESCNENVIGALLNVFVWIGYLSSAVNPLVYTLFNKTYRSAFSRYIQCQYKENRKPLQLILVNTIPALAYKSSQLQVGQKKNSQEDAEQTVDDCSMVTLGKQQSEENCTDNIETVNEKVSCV

COc1ccc(NC(=S)Nc2cccc(C(F)(F)F)c2)cc1
Ki [1]: > 10 µM
Ki [2]: > 10 µM
inhibition [3]: Active
Activity [4]: Non-toxic
Activity [5]: Non-toxic
Activity [6]: Non-toxic
Activity [7]: Non-toxic
ED50 [8]: 771.4 mg/kg
Activity [9]: Non-toxic
inhibition [10]: inactive
Activity [11]: inactive
Activity [12]: Active

O=[N+]([O-])c1cc(NC(=S)Nc2ccccc2Cl)ccc1Cl
Ki [1]: > 10 µM
Ki [2]: > 10 µM
Activity [9]: Non-toxic

FC(F)(F)c1cccc(NC(=S)Nc2ccccc2Cl)c1
inhibition [13]: Active
Ki [1]: > 10 µM
Ki [2]: > 10 µM
Activity [4]: Non-toxic
Activity [5]: Non-toxic
Activity [6]: Non-toxic
Activity [7]: Non-toxic
ED50 [8]: 2000 mg/kg
Activity [9]: Toxic
inhibition (INH) [10]: 72.4%
inhibition [14]: Active

Fc1ccc(NC(=S)Nc2cccc(C(F)(F)F)c2)cc1Cl
Ki [1]: 4.3e-05 µM
Ki [2]: > 10 µM
inhibition (INH) [3]: 47.3%
Activity [4]: Non-toxic
Activity [5]: Non-toxic
Activity [6]: Non-toxic
Activity [7]: Non-toxic
ED50 [8]: 286.2 mg/kg
Activity [9]: Non-toxic
inhibition [10]: inactive
inhibition in vivo at 28.6 mg/kg [15]: 51.6%
inhibition [16]: Dose-dependent effect
Activity [11]: inactive
Activity [17]: Active

CC(NC(=S)Nc1ccc(Cl)c([N+](=O)[O-])c1)c1ccccc1 (stereo not given)
inhibition [13]: Active
Ki [1]: > 10 µM
Ki [2]: > 10 µM
inhibition [3]: inactive
Activity [4]: Non-toxic
Activity [5]: Non-toxic
Activity [6]: Non-toxic
Activity [7]: Non-toxic
ED50 [8]: 1031.3 mg/kg
Activity [9]: Non-toxic
inhibition (INH) [10]: 89%
inhibition [18]: Active
inhibition [19]: Active
Activity [11]: inactive
Activity [20]: Active

FC(F)(F)c1cccc(NC(S)=NCc2ccccc2)c1
inhibition [13]: Active
Ki [1]: 0.0006 µM
Ki [2]: > 10 µM
inhibition [3]: Active
Activity [4]: Non-toxic
Activity [5]: Non-toxic
Activity [6]: Non-toxic
Activity [7]: Non-toxic
ED50 [8]: 731.3 mg/kg
Activity [9]: Non-toxic
inhibition (INH) [10]: 73.3%
inhibition in vivo at 36.55 mg/kg [21]: 69.4%
inhibition [16]: Dose-dependent effect
inhibition [18]: Active
inhibition [19]: Active
Activity [22]: 46.66%
Activity [23]: Active
Activity [11]: 40%
Activity [24]: inactive
inhibition in vivo at 73.1 mg/kg [25]: 72.2%
